In ChEMBL document CHEMBL3351236, “Prodrug oncrasin-266 improves the stability, pharmacokinetics, and safety of NSC-743380” (Bioorg Med Chem, 2014):
Active and inactive are the calls of the source. The calls are words filed in the database; no cut-off is given here.

Columns and labels:
NCI-H1299 = test: Anticancer activity against human H1299 cells at 0.03 to 30 uM by sulforhodamine B assay; format: functional, cell-based
Summary of the method: (§1)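 Sulforhodamine B viability assay on lung cancer cells exposed to a range of compound concentrations for 3 days. Untreated reference: DMSO-treated cells set as 100. Values are mean ± SD of quadruplicate wells.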

NCI-H460 = test: Anticancer activity against human H460 cells at 0.03 to 30 uM by sulforhodamine B assay; format: functional, cell-based; summary of the method: as §1
[1] = Stability in stock solution with Solutol HS15 and ethyl alcohol solvent at 4 degC by HPLC method; format: physicochemical
Summary of the method: (§2)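 Stock solutions were made by dissolving compound in 75% (w/v) Solutol HS15 in ethanol (about 20% v/v ethanol). Final concentrations were 8 mg/ml for prodrug and 5 mg/ml for parent. Stocks were stored at 4°C or room temperature; aliquots were frozen at −20°C before HPLC.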

Intestine = test: Drug level in intestine of Balb/c mouse xenografted with human Calu3 cells assessed as aldehyde metabolite level at 60 mg/kg, iv using compound formulated in Solutol HS15 and ethyl alcohol measured after 24 hrs by HPLC/MS method; format: ADME, organism-based, Calu-3; set-up: dose 60 mg/kg, route intravenous; conditions: in vivo
Summary of the method: (§3)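 Nude mice bearing subcutaneous Calu3 xenografts, 1 mouse per treatment group. Organs and tumor were taken 24 h later and kept at −80°C, then homogenized in methanol (50 mg/ml) on ice. Homogenate was extracted with acetonitrile containing 0.2% formic acid plus an internal standard, centrifuged, and the supernatant analyzed by HPLC/MS.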

Tumour [2] = test: Drug level in tumor of Balb/c mouse xenografted with human Calu3 cells assessed as oncrasin-72 level at 60 mg/kg, iv using compound formulated in Solutol HS15 and ethyl alcohol measured after 24 hrs by HPLC/MS method; format: ADME, organism-based, Neoplasm, Calu-3; set-up: dose 60 mg/kg, route intravenous; conditions: in vivo; summary of the method: as §3
[3] = Stability in stock solution with Solutol HS15 and ethyl alcohol solvent at room temperature by HPLC method; format: physicochemical; summary of the method: as §2
Mus musculus [4] = test: Toxicity in Balb/c mouse assessed as mortality level at 300 mg/kg, ip using compound formulated in Solutol HS15 and ethyl alcohol measured after 1 day; format: organism-based; set-up: dose 300 mg/kg, route intraperitoneal; conditions: in vivo, 24 h
Summary of the method: (§4)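 Acute toxicity: 3 Balb/c mice (7–8 weeks) per group, given i.p. 300 mg/kg on day 1 and again on day 2. Deaths were recorded by day; survivors were followed for 2 weeks.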

[5] = Half life in Balb/c mouse at 25 mg/kg, iv using compound formulated in Solutol HS15 and ethyl alcohol by HPLC/MS method; format: ADME, organism-based; set-up: dose 25 mg/kg, route intravenous; conditions: in vivo
Summary of the method: (§5)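 Balb/c mice received 25 mg/kg by tail vein in Solutol HS15/ethanol vehicle. Blood was drawn from the tail vein at 0, 1, 2, 3.5, 7 and 24 h, 3 mice per time point, into lithium-heparin tubes. Plasma (50 µl) was precipitated with 150 µl acetonitrile containing 0.2% formic acid and internal standard, iced 15 min, centrifuged, and the supernatant analyzed by HPLC/MS for parent and released drug.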

[6] = Stability in powder form in non-evacuated chambers at room temperature by HPLC method; format: physicochemical
Summary of the method: (§6)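 Powders were kept at 4°C, room temperature (21°C) or 37°C and sampled for up to 90 days. Each aliquot was dissolved in DMSO, diluted with 9 volumes acetonitrile, and analyzed by HPLC for purity.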

Mus musculus [7] = test: Toxicity in Balb/c mouse assessed as mortality at 150 mg/kg, ip dosed daily for 3 days using compound formulated in Solutol HS15 and ethyl alcohol measured on day 5; format: organism-based; set-up: dose 150 mg/kg, route intraperitoneal; conditions: in vivo, 72 h
Kidney [8] = test: Drug level in kidney of Balb/c mouse xenografted with human Calu3 cells assessed as oncrasin-72 level at 60 mg/kg, iv using compound formulated in Solutol HS15 and ethyl alcohol measured after 24 hrs by HPLC/MS method; format: ADME, organism-based, Calu-3; set-up: dose 60 mg/kg, route intravenous; conditions: in vivo; summary of the method: as §3
Mus musculus [9] = test: Toxicity in Balb/c mouse assessed as survival at 300 mg/kg, ip using compound formulated in Solutol HS15 and ethyl alcohol; format: organism-based; set-up: dose 300 mg/kg, route intraperitoneal; conditions: in vivo; summary of the method: as §4
Mus musculus [10] = test: Toxicity in Balb/c mouse assessed as serum ALT level at 150 mg/kg, ip dosed daily for 3 days using compound formulated in Solutol HS15 and ethyl alcohol measured on day 6; format: organism-based; set-up: dose 150 mg/kg, route intraperitoneal; conditions: in vivo, 72 h
[11] = Drug level in liver of Balb/c mouse xenografted with human Calu3 cells at 60 mg/kg, iv using compound formulated in Solutol HS15 and ethyl alcohol measured after 24 hrs by HPLC/MS method; format: ADME, organism-based, Calu-3; set-up: dose 60 mg/kg, route intravenous; conditions: read-out: Drug uptake; summary of the method: as §3
[12] = Stability in powder form in non-evacuated chambers at 37 degC after 1 to 14 days by HPLC method; format: physicochemical; summary of the method: as §6
Calu-3 = test: Anticancer activity against human Calu3 cells at 0.03 to 30 uM by sulforhodamine B assay; format: functional, cell-based; summary of the method: as §1
[13] = Stability in injectable solution with Solutol HS15 and ethyl alcohol and 0.9% NaCl assessed as drug hydrolysis within 7 hrs at 37 degC by HPLC method; format: physicochemical; conditions: read-out: Drug degradation
Mus musculus [14] = test: Toxicity in Balb/c mouse assessed as serum AST level at 25 mg/kg, ip dosed daily for 8 days using compound formulated in Solutol HS15 and ethyl alcohol; conditions: in vivo, 192 h
Mus musculus [15] = test: Toxicity in Balb/c mouse assessed as serum AST level at 150 mg/kg, ip dosed daily for 3 days using compound formulated in Solutol HS15 and ethyl alcohol measured on day 6; format: organism-based; set-up: dose 150 mg/kg, route intraperitoneal; conditions: in vivo, 72 h
Mus musculus [16] = test: Toxicity in Balb/c mouse assessed as serum ALP level at 25 mg/kg, ip dosed daily for 8 days using compound formulated in Solutol HS15 and ethyl alcohol measured on day 6; format: organism-based; set-up: dose 25 mg/kg, route intraperitoneal; conditions: in vivo, 192 h
Kidney [17] = test: Drug level in kidney of Balb/c mouse xenografted with human Calu3 cells assessed as aldehyde metabolite level at 60 mg/kg, iv using compound formulated in Solutol HS15 and ethyl alcohol measured after 24 hrs by HPLC/MS method; format: ADME, organism-based, Calu-3; set-up: dose 60 mg/kg, route intravenous; conditions: in vivo; summary of the method: as §3
Mus musculus [18] = test: Toxicity in Balb/c mouse assessed as histopathological changes in liver at 150 mg/kg, ip dosed once using compound formulated in Solutol HS15 and ethyl alcohol measured after 48 hrs; conditions: in vivo
Spleen = test: Drug level in spleen of Balb/c mouse xenografted with human Calu3 cells assessed as aldehyde metabolite level at 60 mg/kg, iv using compound formulated in Solutol HS15 and ethyl alcohol measured after 24 hrs by HPLC/MS method; format: ADME, organism-based, Calu-3; set-up: dose 60 mg/kg, route intravenous; conditions: in vivo; summary of the method: as §3
Liver [19] = test: Drug level in liver of Balb/c mouse xenografted with human Calu3 cells assessed as aldehyde metabolite level at 60 mg/kg, iv using compound formulated in Solutol HS15 and ethyl alcohol measured after 24 hrs by HPLC/MS method; format: ADME, organism-based, Calu-3; set-up: dose 60 mg/kg, route intravenous; conditions: in vivo; summary of the method: as §3
Mus musculus [20] = test: Toxicity in Balb/c mouse assessed as changes in blood cell parameters at 150 mg/kg, ip dosed daily for 3 days using compound formulated in Solutol HS15 and ethyl alcohol measured after 48 hrs; format: organism-based; set-up: dose 150 mg/kg, route intraperitoneal; conditions: in vivo
Mus musculus [21] = test: Toxicity in Balb/c mouse assessed as serum ALP level at 150 mg/kg, ip dosed daily for 3 days using compound formulated in Solutol HS15 and ethyl alcohol measured on day 6; format: organism-based; set-up: dose 150 mg/kg, route intraperitoneal; conditions: in vivo, 72 h
[22] = Stability in powder form in non-evacuated chambers at 4 degC by HPLC method; format: physicochemical; summary of the method: as §6
Lung [23] = test: Drug level in lung of Balb/c mouse xenografted with human Calu3 cells assessed as aldehyde metabolite level at 60 mg/kg, iv using compound formulated in Solutol HS15 and ethyl alcohol measured after 24 hrs by HPLC/MS method; format: ADME, organism-based, Calu-3; set-up: dose 60 mg/kg, route intravenous; conditions: in vivo; summary of the method: as §3
Plasma = test: Pro-drug conversion in human plasma assessed as oncrasin-72 release by HPLC method; format: ADME, cell-free
Mus musculus [24] = test: Toxicity in Balb/c mouse assessed as serum ALT level at 25 mg/kg, ip dosed daily for 8 days using compound formulated in Solutol HS15 and ethyl alcohol measured on day 6; format: organism-based; set-up: dose 25 mg/kg, route intraperitoneal; conditions: in vivo, 192 h
Mus musculus [25] = test: Half life in Balb/c mouse assessed as oncrasin-72 release at 25 mg/kg, iv using compound formulated in Solutol HS15 and ethyl alcohol by HPLC/MS method; format: ADME, organism-based; set-up: dose 25 mg/kg, route intravenous; conditions: in vivo; summary of the method: as §5
Lung [26] = test: Drug level in lung of Balb/c mouse xenografted with human Calu3 cells assessed as oncrasin-72 level at 60 mg/kg, iv using compound formulated in Solutol HS15 and ethyl alcohol measured after 24 hrs by HPLC/MS method; format: ADME, organism-based, Calu-3; set-up: dose 60 mg/kg, route intravenous; conditions: in vivo; summary of the method: as §3
Liver [27] = test: Drug level in liver of Balb/c mouse xenografted with human Calu3 cells assessed as oncrasin-72 level at 60 mg/kg, iv using compound formulated in Solutol HS15 and ethyl alcohol measured after 24 hrs by HPLC/MS method; format: ADME, organism-based, Calu-3; set-up: dose 60 mg/kg, route intravenous; conditions: in vivo; summary of the method: as §3
[28] = Stability in powder form in non-evacuated chambers at 37 degC after 90 days by HPLC method; format: physicochemical; conditions: read-out: Stability; summary of the method: as §6
[29] = Stability in injectable solution with Solutol HS15 and ethyl alcohol and 0.9% NaCl assessed as drug hydrolysis within 7 hrs at room temperature by HPLC method; format: physicochemical; conditions: injectable solution; read-out: Drug degradation
NCI-H157 = test: Anticancer activity against human NCI-H157 cells at 0.03 to 30 uM by sulforhodamine B assay; format: functional, cell-based; summary of the method: as §1
Tumour [30] = test: Drug level in tumor of Balb/c mouse xenografted with human Calu3 cells assessed as aldehyde metabolite level at 60 mg/kg, iv using compound formulated in Solutol HS15 and ethyl alcohol measured after 24 hrs by HPLC/MS method; format: ADME, organism-based, Neoplasm, Calu-3; set-up: dose 60 mg/kg, route intravenous; conditions: in vivo; summary of the method: as §3
[31] = Pro-drug conversion in pH 7.4 PBS solution assessed as oncrasin-72 release at 0.5 mg/ml by HPLC method; format: ADME; conditions: buffer, TDE = time-dependent effect
Summary of the method: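 Stock in DMSO/acetonitrile was diluted in PBS pH 7.4 to 0.5 mg/ml, with final 12% DMSO and 18% acetonitrile. Incubated at 37°C for up to 24 h. Aliquots taken at 0.5, 1, 3, 6 and 24 h were held at −20°C, then diluted 50-fold in acetonitrile for HPLC. One of two experiments shown.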

## O=C(CC1CCCCC1)OCc1cn(Cc2cccc(Cl)c2)c2ccccc12
NCI-H1299
  Activity: inactive
NCI-H460
  Activity: Active
[1]
  Stability: 4 weeks
Intestine
  Drug uptake: 5.9 µg/g
Tumour [2]
  Drug uptake: 4.7 µg/g
[3]
  Stability: 2 weeks
Mus musculus [4]
  Activity: Toxic
[5]
  half-life: 1 h
[6]
  Stability: 90 days
Mus musculus [7]
  Activity: Non-toxic
Kidney [8]
  Drug uptake: 7.3 µg/g
Mus musculus [9]
  Survival: 2 weeks
Mus musculus [10]
  Activity: 115.5 U/L
[11]
  concentration at 24 h: 157000 ng/g
[12]
  Stability: Stable
Calu-3
  Activity: Active
[13]
  degraded at 7 h: > 10%
Mus musculus [14]
  Activity: 94 U/L
Mus musculus [15]
  Activity: 325.5 U/L
Mus musculus [16]
  Activity: 76 U/L
Kidney [17]
  Drug uptake: 26.5 µg/g
Mus musculus [18]
  Activity: Non-toxic
Spleen
  Drug uptake: 34 µg/g
Liver [19]
  Drug uptake: 14.9 µg/g
Mus musculus [20]
  Activity: Non-toxic
Mus musculus [21]
  Activity: 50 U/L
[22]
  Stability: 90 days
Lung [23]
  Drug uptake: 68.4 µg/g
Plasma
  Drug metabolism: metabolite_detected
Mus musculus [24]
  Activity: 36.3 U/L
Mus musculus [25]
  t1/2: 1.25 h
Lung [26]
  Drug uptake: 7.7 µg/g
Liver [27]
  Drug uptake: 12.6 µg/g
[28]
  remaining at 2160 h: < 5%
[29]
  degraded at 7 h: 10%
NCI-H157
  Activity: Active
Tumour [30]
  Drug uptake: 4.4 µg/g
[31]
  Drug metabolism: tde
